Experimental data published in ChEMBL document CHEMBL1134626, “Synthesis of potent C(2)-symmetric, diol-based hiv-1 protease inhibitors. Investigation of thioalkyl and thioaryl P1/P1' substituents” (J Med Chem, 2001).

Columns and labels:
[1] = Dissociation constant was measured; assay type: physicochemical
[2] = target: Human immunodeficiency virus type 1 protease (Human immunodeficiency virus 1, UniProt Q72874); assay: Inhibitory activity against HIV protease expressed in Escherichia coli
Method in brief: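 HIV-1 protease cloned and heterologously expressed in E. coli; Ki determined by fluorometric enzyme assay.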

[3] = system: Human immunodeficiency virus 1; assay: In Vitro anti HIV activity was evaluated in HIV cytopathic assay in MT-4 cells; assay type: functional; conditions: Human immunodeficiency virus 1, MT4; read-out: ED50 (the source's name)
Method in brief: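 HIV cytopathic assay in MT-4 cells; protection quantified with vital dye XTT; ED50 calculated from percent cytoprotection per compound.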

[4] = system: Human immunodeficiency virus 1; assay: Compound was evaluated for Antiviral activity against HIV-1; assay type: functional; conditions: read-out: ED50 (the source's name)
Method in brief: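 HIV cytopathic assay in MT-4 cells; cell protection read out with the vital dye XTT. ED50 taken as the 50% inhibitory concentration, calculated from percent cytoprotection for each compound.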

SMILES | pKa [1] | Ki [2] | EC50 [3] | EC50 [4]
O=C(NC1c2ccccc2C[C@H]1O)[C@H](Sc1ccccn1)[C@H](O)[C@@H](O)[C@@H](Sc1ccccn1)C(=O)N[C@H]1c2ccccc2C[C@H]1O (stereo not given in full) | 9.6 | 285 nM | > 10000 nM | 
CC(C)c1nc(CN(C)C(=O)N[C@H](C(=O)N[C@@H](Cc2ccccc2)C[C@H](O)[C@H](Cc2ccccc2)NC(=O)OCc2cncs2)C(C)C)cs1 [RITONAVIR] |  |  |  | 55 nM
O=C(NC1c2ccccc2C[C@H]1O)[C@H](SCc1ccccc1F)[C@H](O)[C@@H](O)[C@@H](SCc1ccccc1F)C(=O)N[C@H]1c2ccccc2C[C@H]1O (stereo not given in full) | 9.2 | 4.3 nM | 210 nM | 
O=C(NC1c2ccccc2C[C@H]1O)[C@H](SCc1ccccc1)[C@H](O)[C@@H](O)[C@@H](SCc1ccccc1)C(=O)N[C@H]1c2ccccc2C[C@H]1O (stereo not given in full) | 9.7 | 2.8 nM | 1100 nM | 
CNC(=O)[C@@H](NC(=O)[C@H](Sc1ccccc1F)[C@H](O)[C@@H](O)[C@@H](Sc1ccccc1F)C(=O)N[C@H](C(=O)NC)C(C)C)C(C)C | 6 | 0.57 nM | 3600 nM | 
C=CCS[C@@H](C(=O)NC1c2ccccc2C[C@H]1O)[C@H](O)[C@@H](O)[C@@H](SCC=C)C(=O)N[C@H]1c2ccccc2C[C@H]1O (stereo not given in full) | 9.8 | 16 nM | > 10000 nM | 
O=C(NC1c2ccccc2C[C@H]1O)[C@H](OCc1ccccc1)[C@H](O)[C@@H](O)[C@@H](OCc1ccccc1)C(=O)N[C@H]1c2ccccc2C[C@H]1O (stereo not given in full) |  |  | 96 nM | 
Cc1c(O)cccc1C(=O)N[C@@H](CSc1ccccc1)[C@H](O)CN1C[C@H]2CCCC[C@H]2C[C@H]1C(=O)NC(C)(C)C [NELFINAVIR] |  |  |  | 56 nM
CNC(=O)[C@@H](NC(=O)[C@H](OCc1ccccc1)[C@H](O)[C@@H](O)[C@@H](OCc1ccccc1)C(=O)N[C@H](C(=O)NC)C(C)C)C(C)C |  |  | 1300 nM | 
CNC(=O)[C@@H](NC(=O)[C@H](Sc1cccs1)[C@H](O)[C@@H](O)[C@@H](Sc1cccs1)C(=O)N[C@H](C(=O)NC)C(C)C)C(C)C | 6.4 | 1 nM | 4200 nM | 
CC(C)(C)NC(=O)[C@@H]1CN(Cc2cccnc2)CCN1C[C@@H](O)C[C@@H](Cc1ccccc1)C(=O)N[C@H]1c2ccccc2C[C@H]1O [INDINAVIR] |  |  |  | 73 nM
CNC(=O)[C@@H](NC(=O)[C@H](Sc1ccccc1)[C@H](O)[C@@H](O)[C@@H](Sc1ccccc1)C(=O)N[C@H](C(=O)NC)C(C)C)C(C)C | 6.6 | 1.8 nM | 6300 nM | 
O=C(NC1c2ccccc2C[C@H]1O)[C@H](Sc1ccccc1F)[C@H](O)[C@@H](O)[C@@H](Sc1ccccc1F)C(=O)N[C@H]1c2ccccc2C[C@H]1O (stereo not given in full) | 6 | 2.3 nM | 110 nM | 
O=C(NC1c2ccccc2C[C@H]1O)[C@H](Sc1cccs1)[C@H](O)[C@@H](O)[C@@H](Sc1cccs1)C(=O)N[C@H]1c2ccccc2C[C@H]1O (stereo not given in full) | 6.4 | 0.5 nM | 27 nM | 
O=C(NC1c2ccccc2C[C@H]1O)[C@H](Sc1ccccc1)[C@H](O)[C@@H](O)[C@@H](Sc1ccccc1)C(=O)N[C@H]1c2ccccc2C[C@H]1O (stereo not given in full) | 6.6 | 1.8 nM | 260 nM | 
